In publication PMC4929832 (Nature, 2016):

Tests used:
IRAK1 = IRAK1 (Homo sapiens, UniProt P51617); experiment: kinase panel; type: biochemical
GSK-3-ALPHA = GSK-3-ALPHA (Homo sapiens, UniProt P49840); experiment: kinase panel; type: biochemical
EPH-A4 = EPH-A4 (Homo sapiens, UniProt P54764); experiment: kinase panel; type: biochemical
NEK2 = NEK2 (Homo sapiens, UniProt P51955); experiment: kinase panel; type: biochemical
BMX = BMX (Homo sapiens, UniProt P51813); experiment: kinase panel; type: biochemical
Chain of BMX (P51813 whole entry): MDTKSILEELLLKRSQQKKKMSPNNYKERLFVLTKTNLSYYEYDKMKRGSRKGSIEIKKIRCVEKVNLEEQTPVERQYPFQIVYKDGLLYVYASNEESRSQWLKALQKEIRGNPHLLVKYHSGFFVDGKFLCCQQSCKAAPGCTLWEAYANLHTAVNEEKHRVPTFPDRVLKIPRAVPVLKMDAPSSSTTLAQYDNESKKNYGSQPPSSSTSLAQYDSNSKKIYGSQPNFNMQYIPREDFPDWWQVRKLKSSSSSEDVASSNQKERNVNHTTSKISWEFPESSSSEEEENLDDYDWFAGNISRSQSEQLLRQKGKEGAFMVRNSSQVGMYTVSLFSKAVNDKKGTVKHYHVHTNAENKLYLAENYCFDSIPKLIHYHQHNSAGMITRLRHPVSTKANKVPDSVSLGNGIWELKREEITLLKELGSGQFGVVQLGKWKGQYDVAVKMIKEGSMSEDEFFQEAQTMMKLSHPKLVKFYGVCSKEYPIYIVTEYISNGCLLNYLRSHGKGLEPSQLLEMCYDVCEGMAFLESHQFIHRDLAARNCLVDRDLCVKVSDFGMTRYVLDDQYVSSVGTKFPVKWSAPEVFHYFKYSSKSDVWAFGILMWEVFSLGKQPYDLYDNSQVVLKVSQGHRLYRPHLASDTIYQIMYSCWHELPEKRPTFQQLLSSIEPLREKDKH

PKC-ETA = PKC-ETA (Homo sapiens, UniProt P24723); experiment: kinase panel; type: biochemical
PDK1 = PDK1 (Homo sapiens, UniProt O15530); experiment: kinase panel; type: biochemical
Chain of PDK1 (O15530 whole entry): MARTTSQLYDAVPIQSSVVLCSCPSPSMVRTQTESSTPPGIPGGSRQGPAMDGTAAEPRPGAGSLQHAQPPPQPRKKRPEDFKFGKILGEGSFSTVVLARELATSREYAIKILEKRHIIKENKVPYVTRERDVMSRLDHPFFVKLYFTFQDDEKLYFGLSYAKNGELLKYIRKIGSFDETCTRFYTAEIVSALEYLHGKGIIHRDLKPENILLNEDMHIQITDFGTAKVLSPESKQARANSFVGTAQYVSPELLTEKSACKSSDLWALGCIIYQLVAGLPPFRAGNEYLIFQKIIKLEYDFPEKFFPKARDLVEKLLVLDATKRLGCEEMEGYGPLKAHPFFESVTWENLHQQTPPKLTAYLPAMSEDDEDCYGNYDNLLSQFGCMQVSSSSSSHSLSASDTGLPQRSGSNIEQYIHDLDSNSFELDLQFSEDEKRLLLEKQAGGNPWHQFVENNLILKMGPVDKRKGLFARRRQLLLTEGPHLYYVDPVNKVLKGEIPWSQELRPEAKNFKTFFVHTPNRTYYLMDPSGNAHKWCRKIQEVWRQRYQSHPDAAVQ

AURORA-B = AURORA-B (Homo sapiens, UniProt Q96GD4); experiment: kinase panel; type: biochemical
MST1 = MST1 (Homo sapiens, UniProt Q13043); experiment: kinase panel; type: biochemical
Chain of MST1 (Q13043 whole entry): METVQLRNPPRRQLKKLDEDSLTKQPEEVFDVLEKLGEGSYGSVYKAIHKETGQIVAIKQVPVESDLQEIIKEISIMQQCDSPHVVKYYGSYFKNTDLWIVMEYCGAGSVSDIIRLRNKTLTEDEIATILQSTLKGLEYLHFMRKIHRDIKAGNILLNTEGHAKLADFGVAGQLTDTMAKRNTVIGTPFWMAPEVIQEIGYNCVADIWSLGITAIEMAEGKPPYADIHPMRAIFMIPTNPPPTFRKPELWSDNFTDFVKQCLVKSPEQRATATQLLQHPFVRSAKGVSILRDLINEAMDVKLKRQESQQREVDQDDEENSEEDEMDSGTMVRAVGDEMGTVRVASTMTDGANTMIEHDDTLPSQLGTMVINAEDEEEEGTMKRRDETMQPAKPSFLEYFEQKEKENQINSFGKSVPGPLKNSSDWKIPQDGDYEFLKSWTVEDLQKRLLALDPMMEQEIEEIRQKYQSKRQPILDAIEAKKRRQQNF

RSK3 = RSK3 (Homo sapiens, UniProt Q15349); experiment: kinase panel; type: biochemical
Chain of RSK3 (Q15349 whole entry): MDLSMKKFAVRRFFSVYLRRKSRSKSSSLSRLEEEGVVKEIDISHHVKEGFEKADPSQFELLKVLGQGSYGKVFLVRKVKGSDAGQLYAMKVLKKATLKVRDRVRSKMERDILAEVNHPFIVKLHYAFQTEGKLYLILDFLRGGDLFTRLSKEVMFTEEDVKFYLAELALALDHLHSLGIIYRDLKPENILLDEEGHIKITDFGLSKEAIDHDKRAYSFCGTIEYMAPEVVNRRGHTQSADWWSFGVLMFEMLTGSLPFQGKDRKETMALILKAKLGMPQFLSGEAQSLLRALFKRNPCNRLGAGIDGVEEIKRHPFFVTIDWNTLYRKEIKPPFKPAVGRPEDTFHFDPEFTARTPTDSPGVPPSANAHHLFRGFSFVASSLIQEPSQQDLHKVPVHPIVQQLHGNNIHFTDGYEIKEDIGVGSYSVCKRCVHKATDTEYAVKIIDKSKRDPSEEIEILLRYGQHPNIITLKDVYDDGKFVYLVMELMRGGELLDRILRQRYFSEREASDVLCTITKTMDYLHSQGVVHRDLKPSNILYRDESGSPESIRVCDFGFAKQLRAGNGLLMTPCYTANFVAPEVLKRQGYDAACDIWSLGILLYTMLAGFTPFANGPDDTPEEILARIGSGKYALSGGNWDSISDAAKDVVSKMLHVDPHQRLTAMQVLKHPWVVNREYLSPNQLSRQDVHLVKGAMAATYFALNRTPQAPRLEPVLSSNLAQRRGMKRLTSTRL

[1] = system: EGFR signaling in L858R/T790M/C797S mice; experiment: Pharmacodynamic study, western blotting of tumor nodules; type: in vivo, mouse; conditions: EAI045 in combination with cetuximab, 2 doses
How it was run: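 Transgenic mice were induced at 6 weeks: exon19del/T790M by doxycycline diet, L858R/T790M/C797S by intranasal Ad-Cre. […] Tumor nodules were lysed and protein-equalized for western blotting. Bands were detected by HRP chemiluminescence. Multiple independent tumors were analyzed.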

JNK3 = JNK3 (Homo sapiens, UniProt P53779); experiment: kinase panel; type: biochemical
GRK6 = GRK6 (Homo sapiens, UniProt P43250); experiment: kinase panel; type: biochemical
Chain of GRK6 (P43250 whole entry): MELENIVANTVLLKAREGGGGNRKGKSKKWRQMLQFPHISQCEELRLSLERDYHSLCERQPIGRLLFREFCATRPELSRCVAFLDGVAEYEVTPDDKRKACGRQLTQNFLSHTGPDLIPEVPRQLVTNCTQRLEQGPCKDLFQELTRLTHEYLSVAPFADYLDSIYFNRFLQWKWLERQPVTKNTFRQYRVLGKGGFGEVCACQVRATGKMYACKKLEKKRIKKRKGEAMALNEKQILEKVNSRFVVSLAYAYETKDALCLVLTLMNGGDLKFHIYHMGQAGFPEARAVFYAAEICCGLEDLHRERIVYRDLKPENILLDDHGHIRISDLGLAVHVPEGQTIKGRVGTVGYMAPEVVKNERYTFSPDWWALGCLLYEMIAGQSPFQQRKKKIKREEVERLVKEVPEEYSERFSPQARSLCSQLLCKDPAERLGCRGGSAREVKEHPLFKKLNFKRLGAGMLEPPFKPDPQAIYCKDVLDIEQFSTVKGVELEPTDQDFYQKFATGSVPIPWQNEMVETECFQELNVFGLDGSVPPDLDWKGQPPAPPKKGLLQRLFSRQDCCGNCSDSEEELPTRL

P70S6K1 = P70S6K1 (Homo sapiens, UniProt P23443); experiment: kinase panel; type: biochemical
MARK3 = MARK3 (Homo sapiens, UniProt P27448); experiment: kinase panel; type: biochemical
Chain of MARK3 (P27448 whole entry): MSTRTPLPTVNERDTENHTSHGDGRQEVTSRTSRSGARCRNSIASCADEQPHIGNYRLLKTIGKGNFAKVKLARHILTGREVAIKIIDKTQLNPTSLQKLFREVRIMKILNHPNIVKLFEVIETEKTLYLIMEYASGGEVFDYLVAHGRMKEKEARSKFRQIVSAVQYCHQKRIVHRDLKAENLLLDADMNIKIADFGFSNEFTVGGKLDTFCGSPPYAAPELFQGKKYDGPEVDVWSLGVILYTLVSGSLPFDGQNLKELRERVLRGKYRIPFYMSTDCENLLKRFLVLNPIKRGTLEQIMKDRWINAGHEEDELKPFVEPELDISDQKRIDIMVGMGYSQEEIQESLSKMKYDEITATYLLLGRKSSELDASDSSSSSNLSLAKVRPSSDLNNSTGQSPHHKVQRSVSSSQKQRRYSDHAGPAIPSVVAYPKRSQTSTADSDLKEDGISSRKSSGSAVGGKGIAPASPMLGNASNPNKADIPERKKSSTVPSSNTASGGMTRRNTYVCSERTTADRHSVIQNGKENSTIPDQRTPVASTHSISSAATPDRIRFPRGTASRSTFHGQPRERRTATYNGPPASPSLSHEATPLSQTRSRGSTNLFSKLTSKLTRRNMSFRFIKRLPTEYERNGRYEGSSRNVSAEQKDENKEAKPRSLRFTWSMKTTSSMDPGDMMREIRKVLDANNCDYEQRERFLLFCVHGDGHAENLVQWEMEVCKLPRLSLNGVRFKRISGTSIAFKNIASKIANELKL

MRCK-BETA = MRCK-BETA (Homo sapiens, UniProt Q9Y5S2); experiment: kinase panel; type: biochemical
RSK1 = RSK1 (Homo sapiens, UniProt Q15418); experiment: kinase panel; type: biochemical
AMP-A2B1G1 = AMP-A2B1G1 (Homo sapiens, UniProt P54646); experiment: kinase panel; type: biochemical
STK16 = STK16 (Homo sapiens, UniProt O75716); experiment: kinase panel; type: biochemical
GRK3 = GRK3 (Homo sapiens, UniProt P35626); experiment: kinase panel; type: biochemical
TNIK = TNIK (Homo sapiens, UniProt Q9UKE5); experiment: kinase panel; type: biochemical
MAPKAPK2 = MAPKAPK2 (Homo sapiens, UniProt P49137); experiment: kinase panel; type: biochemical
GRK7 = GRK7 (Homo sapiens, UniProt Q8WTQ7); experiment: kinase panel; type: biochemical
Chain of GRK7 (Q8WTQ7 whole entry): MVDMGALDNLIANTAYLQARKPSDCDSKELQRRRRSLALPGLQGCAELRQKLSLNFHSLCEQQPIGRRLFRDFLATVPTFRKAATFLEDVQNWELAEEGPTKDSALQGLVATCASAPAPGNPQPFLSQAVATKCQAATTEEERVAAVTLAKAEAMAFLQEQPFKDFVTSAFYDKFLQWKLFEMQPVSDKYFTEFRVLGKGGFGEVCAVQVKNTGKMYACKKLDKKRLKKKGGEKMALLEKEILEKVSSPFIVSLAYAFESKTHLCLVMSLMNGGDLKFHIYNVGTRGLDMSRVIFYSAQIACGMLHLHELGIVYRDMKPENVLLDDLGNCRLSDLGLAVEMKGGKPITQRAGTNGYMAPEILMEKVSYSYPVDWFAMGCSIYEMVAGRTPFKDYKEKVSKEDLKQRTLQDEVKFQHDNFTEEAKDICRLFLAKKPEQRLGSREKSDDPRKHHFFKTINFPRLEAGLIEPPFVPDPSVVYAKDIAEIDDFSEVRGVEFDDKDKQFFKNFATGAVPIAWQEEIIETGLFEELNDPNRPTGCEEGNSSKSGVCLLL

Adenosine 3 receptor = Adenosine 3 receptor (Homo sapiens, UniProt P0DMS8); experiment: Adenosine 3 receptor binding assay
PPARgamma Receptor = PPARgamma Receptor (Homo sapiens, UniProt P37231); experiment: PPARgamma Receptor antagonist assay; type: cell-based
[2] = system: L858R/T790M/C797S EGFR Ba/F3 cells; experiment: Ba/F3 cell proliferation; type: cell-based; conditions: EAI045 in combination with cetuximab, 72 hours
How it was run: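 Ba/F3 cells, either parental or stably expressing mutant EGFR lines described earlier, were exposed to the test compound for 72 hours. Cell numbers were set empirically. Growth was read by MTS assay. Each point was run in six wells, and each experiment was repeated at least three times. Curves were fitted by non-linear regression to a sigmoidal dose response.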

H3255 cells = experiment: Proliferation assay; type: cell-based
How it was run: (§1)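 Cells were maintained in 10% FBS/RPMI with penicillin/streptomycin and plated at 500 cells/well in 10% FBS RPMI. Serially diluted test compound was pin-transferred. Viability was read after 3 days by CellTiter-Glo luminescence and normalized to 0.1% DMSO-treated cells and empty wells. EC50 was obtained by non-linear regression curve fitting.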

LATS2 = LATS2 (Homo sapiens, UniProt Q9NRM7); experiment: kinase panel; type: biochemical
PKC-IOTA = PKC-IOTA (Homo sapiens, UniProt P41743); experiment: kinase panel; type: biochemical
PAK4 = PAK4 (Homo sapiens, UniProt O96013); experiment: kinase panel; type: biochemical
DDR2 = DDR2 (Homo sapiens, UniProt Q16832); experiment: kinase panel; type: biochemical
IKK-BETA = IKK-BETA (Homo sapiens, UniProt O14920); experiment: kinase panel; type: biochemical
IRR = IRR (Homo sapiens, UniProt P14616); experiment: kinase panel; type: biochemical
CK2 = experiment: kinase panel; type: biochemical; conditions: CK2, 1 μM
MARK4 = MARK4 (Homo sapiens, UniProt Q96L34); experiment: kinase panel; type: biochemical
HaCaT cells = experiment: Proliferation assay; type: cell-based; conditions: Homo sapiens, 72 h, read-out: EC50 Proliferation
How it was run: as §1

NEK9 = NEK9 (Homo sapiens, UniProt Q8TD19); experiment: kinase panel; type: biochemical
Alpha1A adrenergic = Alpha1A adrenergic (Homo sapiens, UniProt P35348); experiment: Alpha1A adrenergic calcium flux assay; type: cell-based
Chain of Alpha1A adrenergic (P35348 whole entry): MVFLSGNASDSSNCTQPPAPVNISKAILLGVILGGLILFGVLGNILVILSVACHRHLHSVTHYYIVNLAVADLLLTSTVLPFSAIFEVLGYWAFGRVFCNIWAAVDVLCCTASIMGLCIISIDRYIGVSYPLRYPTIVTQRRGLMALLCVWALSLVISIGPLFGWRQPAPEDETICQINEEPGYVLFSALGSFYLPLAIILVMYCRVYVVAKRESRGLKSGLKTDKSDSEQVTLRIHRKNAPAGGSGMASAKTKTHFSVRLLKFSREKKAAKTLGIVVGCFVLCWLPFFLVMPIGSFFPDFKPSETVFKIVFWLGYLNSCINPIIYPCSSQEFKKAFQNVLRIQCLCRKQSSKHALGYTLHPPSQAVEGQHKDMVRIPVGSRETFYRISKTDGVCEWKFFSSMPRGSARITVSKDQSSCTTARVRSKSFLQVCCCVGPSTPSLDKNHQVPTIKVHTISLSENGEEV

inhibition at 1 µM (IRAK1): 4%
inhibition at 1 µM (GSK-3-ALPHA): 6%
inhibition at 1 µM (EPH-A4): 0%
inhibition at 1 µM (NEK2): 2%
inhibition at 1 µM (BMX): 1%
inhibition at 1 µM (PKC-ETA): 0%
inhibition at 1 µM (PDK1): 0%
inhibition at 1 µM (AURORA-B): 4%
inhibition at 1 µM (MST1): 0%
inhibition at 1 µM (RSK3): 0%
inhibition at 1 µM (JNK3): 0%
inhibition at 1 µM (GRK6): 0%
inhibition at 1 µM (P70S6K1): 0%
inhibition at 1 µM (MARK3): 0%
inhibition at 1 µM (MRCK-BETA): 0%
inhibition at 1 µM (RSK1): 0%
inhibition at 1 µM (AMP-A2B1G1): 0%
inhibition at 1 µM (STK16): 0%
inhibition at 1 µM (GRK3): 0%
inhibition at 1 µM (TNIK): 0%
inhibition at 1 µM (MAPKAPK2): 0%
inhibition at 1 µM (GRK7): 0%
IC50 (Adenosine 3 receptor): > 30 µM
IC50 (PPARgamma Receptor): > 30 µM
EC50 (H3255 cells; Homo sapiens, NCI-H3255, 72 h, read-out: EC50 Proliferation): > 10 µM
inhibition at 1 µM (LATS2): 2%
inhibition at 1 µM (PKC-IOTA): 0%
inhibition at 1 µM (PAK4): 0%
inhibition at 1 µM (DDR2): 4%
inhibition at 1 µM (IKK-BETA): 0%
inhibition at 1 µM (IRR): 0%
% inhibition (CK2): 0%
inhibition at 1 µM (MARK4): 0%
IC50 (Alpha1A adrenergic): > 30 µM
SMILES: O=C(Nc1nccs1)C(c1cc(F)ccc1O)N1Cc2ccccc2C1=O (stereo not drawn) [EAI045, 2-(5-fluoro-2-hydroxyphenyl)-2-(1-oxo-2,3-dihydro-1H-isoindol-2-yl)-N-(1,3-thiazol-2-yl)acetamide]
phosphorylation of EGFR and downstream signaling proteins in tumors [1]: effectively inhibited
inhibition of proliferation [2]: potently inhibited
anti-proliferative effect (H3255 cells; H3255, concentrations as high as 10 μM): no anti-proliferative effect
EC50 (HaCaT cells): > 10 µM
inhibition at 1 µM (NEK9): 0%
